Legend:
[1] = molecular target: T1, Amine oxidase [flavin-containing] A (Rattus norvegicus, UniProt P21396); assay: Inhibitory concentration against rat brain mitochondrial monoamine oxidase A
T1 sequence (P21396 whole entry): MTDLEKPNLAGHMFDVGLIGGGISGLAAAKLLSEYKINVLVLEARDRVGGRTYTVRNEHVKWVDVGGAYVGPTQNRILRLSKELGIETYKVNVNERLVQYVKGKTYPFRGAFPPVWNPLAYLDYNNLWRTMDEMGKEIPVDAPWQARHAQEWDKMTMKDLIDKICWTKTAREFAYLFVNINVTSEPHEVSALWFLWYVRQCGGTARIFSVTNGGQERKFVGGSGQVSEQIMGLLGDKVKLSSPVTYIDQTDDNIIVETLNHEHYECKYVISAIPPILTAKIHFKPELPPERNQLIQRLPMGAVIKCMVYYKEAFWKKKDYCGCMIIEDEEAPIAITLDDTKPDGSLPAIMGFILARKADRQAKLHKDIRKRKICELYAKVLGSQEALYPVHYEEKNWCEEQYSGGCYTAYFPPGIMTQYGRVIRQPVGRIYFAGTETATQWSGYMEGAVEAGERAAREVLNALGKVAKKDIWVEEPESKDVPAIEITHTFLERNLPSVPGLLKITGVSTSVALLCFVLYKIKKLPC
Procedure, shortened: (§1)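 Rat brain mitochondrial MAO extract preincubated with inhibitor 15 min at 37 °C in 50 mM potassium phosphate pH 7.4. [3H]serotonin added at 0.2 μM final, then 20 min incubation. Pargyline 2 mM blanks. Stopped with HCl, products extracted into ethyl acetate/toluene and counted radiometrically. Triplicates; IC50 from mean % inhibition vs log concentration.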

[2] = molecular target: T2, Amine oxidase [flavin-containing] B (Rattus norvegicus, UniProt P19643); assay: Inhibitory activity against rat brain mitochondrial Monoamine oxidase B at 1 uM
T2 sequence (P19643 whole entry): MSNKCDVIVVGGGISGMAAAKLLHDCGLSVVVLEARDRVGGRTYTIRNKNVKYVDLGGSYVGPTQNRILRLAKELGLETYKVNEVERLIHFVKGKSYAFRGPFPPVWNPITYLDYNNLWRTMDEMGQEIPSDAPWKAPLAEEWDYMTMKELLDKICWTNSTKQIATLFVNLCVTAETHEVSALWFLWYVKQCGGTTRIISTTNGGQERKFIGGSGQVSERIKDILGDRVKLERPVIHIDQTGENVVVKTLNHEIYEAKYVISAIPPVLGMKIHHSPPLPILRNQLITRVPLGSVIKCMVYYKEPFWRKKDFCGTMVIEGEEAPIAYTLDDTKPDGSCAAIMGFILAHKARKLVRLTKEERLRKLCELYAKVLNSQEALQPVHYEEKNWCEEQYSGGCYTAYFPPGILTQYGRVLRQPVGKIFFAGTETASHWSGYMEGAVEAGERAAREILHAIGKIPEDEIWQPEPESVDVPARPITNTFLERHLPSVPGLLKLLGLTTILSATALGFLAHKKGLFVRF
Procedure, shortened: as §1, with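 “[14C]phenethylamine” for “[3H]serotonin”, “10” for “0.2”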

[3] = molecular target: T1, Amine oxidase [flavin-containing] A; assay: Inhibition of the enzyme Monoamine oxidase A which was not completely reverserved after 24 hr of dialysis after po administration to rat (brain); type: organism-based; conditions: in vivo
[4] = molecular target: T1, Amine oxidase [flavin-containing] A; assay: Inhibitory concentration against rat brain mitochondrial Monoamine oxidase A at 1 uM; procedure, shortened: as §1
[5] = molecular target: T1, Amine oxidase [flavin-containing] A; assay: Inhibitory concentration against rat brain mitochondrial Monoamine oxidase A at <1 uM; procedure, shortened: as §1
[6] = molecular target: T2, Amine oxidase [flavin-containing] B; assay: Inhibitory activity against rat brain mitochondrial Monoamine oxidase B at < 1 uM
Procedure, shortened: as §1, with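 “[14C]phenethylamine” for “[3H]serotonin”, “10” for “0.2”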

[7] = molecular target: T2, Amine oxidase [flavin-containing] B; assay: Inhibitory activity against rat brain mitochondrial Monoamine oxidase B
Procedure, shortened: as §1, with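 “[14C]phenethylamine” for “[3H]serotonin”, “10” for “0.2”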

[8] = molecular target: T1, Amine oxidase [flavin-containing] A; assay: Inhibition of the enzyme Monoamine oxidase A which was not completely reverserved after 24 hr of dialysis
Procedure, shortened: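 Reversibility: MAO extract preincubated with or without inhibitor 15 min at 37 °C, in duplicate, then dialysed 24 h at 4 °C with shaking against 0.1 M potassium phosphate pH 7.4, 5% sucrose, 1 mM dithiothreitol, buffer changed ca. 3 and 19 h. Undialysed portions held at 4 °C; both assayed together for MAO activity.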

[9] = molecular target: T1, Amine oxidase [flavin-containing] A; assay: Inhibitory concentration against rat brain mitochondrial Monoamine oxidase A at 0.1 uM; procedure, shortened: as §1
[10] = molecular target: T2, Amine oxidase [flavin-containing] B; assay: Inhibitory activity against rat brain mitochondrial Monoamine oxidase B at 0.1 uM
Procedure, shortened: as §1, with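 “[14C]phenethylamine” for “[3H]serotonin”, “10” for “0.2”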

[11] = molecular target: T2, Amine oxidase [flavin-containing] B; assay: Inhibitory activity against rat brain mitochondrial Monoamine oxidase B at 0.3 uM
Procedure, shortened: as §1, with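 “[14C]phenethylamine” for “[3H]serotonin”, “10” for “0.2”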

[12] = molecular target: T2, Amine oxidase [flavin-containing] B; assay: Inhibitory activity against rat brain mitochondrial Monoamine oxidase B at 10 uM
Procedure, shortened: as §1, with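 “[14C]phenethylamine” for “[3H]serotonin”, “10” for “0.2”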

[13] = molecular target: T1, Amine oxidase [flavin-containing] A; assay: Ex vivo value for inhibition of MAO A of rats sacrificed 2 hr after po administration; type: organism-based
Procedure, shortened: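 Rats dosed orally, killed 2 h later; brain MAO A inhibition then measured ex vivo.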

[14] = molecular target: T1, Amine oxidase [flavin-containing] A; assay: Inhibition of the enzyme MAO A which was not completely reverserved after 24 hr of dialysis after po administration to rat (brain); type: organism-based; conditions: in vivo
[15] = molecular target: T1, Amine oxidase [flavin-containing] A; assay: Inhibitory concentration against rat brain mitochondrial Monoamine oxidase A at 10 uM; procedure, shortened: as §1
[16] = molecular target: T2, Amine oxidase [flavin-containing] B; assay: Inhibitory activity against rat brain mitochondrial Monoamine oxidase B;NS=not significant at 0.1 uM
Procedure, shortened: as §1, with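 “[14C]phenethylamine” for “[3H]serotonin”, “10” for “0.2”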

IC50 [1] [nM]	inhibition at 1 µM [2] [%]	inhibition at 1 µM [4] [%]	Structure (SMILES)	also measured
	10	12	O=C1c2ccc(C3=NCCN3)cc2S(=O)(=O)c2cc(C(F)(F)F)ccc21	
	10	7	O=c1c2ccccc2sc2c(C3=NCCN3)cccc12	
	10	20	O=S1(=O)c2ccccc2C(O)c2ccc(C3=NCCN3)cc21 (stereo not given)	
	16	41	O=S1(=O)c2ccccc2-c2cc(C3=NCCN3)ccc21	
	10	62	Cc1ccc(C)c2c1[nH]c1ccc(C3=NCCN3)cc12	
1000	14		O=c1c2ccccc2sc2cc(C3=NCCN3)ccc12	
	5	37	O=C1c2ccccc2S(=O)(=O)c2cc(C3=NCCCN3)ccc21	
100			c1ccc2c(c1)Oc1ccc(C3=NCCN3)cc1S2	IC50 [7]: 10000 nM; Reversible [8]: 46%
10	0		CCNc1ccc2c(c1)C(=O)c1ccc(C3=NCCN3)cc1S2(=O)=O	Reversible [3]: 0%
	5	53	Cc1ccc2c(c1)S(=O)(=O)c1cc(C3=NCCN3)ccc1C2=O	
40			CCCc1ccc2c(c1)C(=O)c1ccc(C3=NCCN3)cc1S2(=O)=O	inhibition at 0.3 µM [11]: 0%; Reversible [8]: 2%
10	33		COc1ccc2c(c1)C(=O)c1ccc(C3=NCCN3)cc1S2(=O)=O	Reversible [8]: 5%
	14	14	[O-][S+]1c2ccccc2Sc2ccc(C3=NCCN3)cc21 (stereo not given)	
10			CCc1ccc2c(c1)C(=O)c1ccc(C3=NCCN3)cc1S2(=O)=O	inhibition at 10 µM [12]: 27%; Ki [13]: 4 nM; Reversible [14]: 11%
1000			c1cc2c(cc1C1=NCCN1)Sc1cc(C3=NCCN3)ccc1O2	IC50 [7]: 10000 nM
	12	23	O=S1(=O)c2ccccc2Nc2cc(C3=NCCN3)ccc21	
23			CNc1ccc2c(c1)C(=O)c1ccc(C3=NCCN3)cc1S2(=O)=O	Reversible [8]: 8%
7	12		CCOc1ccc2c(c1)C(=O)c1ccc(C3=NCCN3)cc1S2(=O)=O	Reversible [8]: 4%
200	14		Cc1nc(-c2ccc3c(c2)Sc2ccccc2O3)no1	
20			Cc1ccc2c(c1)C(=O)c1ccc(C3=NCCN3)cc1S2(=O)=O	inhibition at 10 µM [12]: 0%; Reversible [8]: 26%
40			O=S1(=O)c2ccccc2Oc2ccc(C3=NCCN3)cc21	Reversible [8]: 16%; Inhibition [6]: 59%
9	12		C=CCNc1ccc2c(c1)C(=O)c1ccc(C3=NCCN3)cc1S2(=O)=O	Reversible [8]: 5%
	11	59	c1ccc2c(c1)Cc1cc(C3=NCCN3)ccc1-2	
200	12		O=C1c2cc(F)ccc2S(=O)(=O)c2cc(C3=NCCN3)ccc21	Reversible [8]: 62%
50			CC(C)c1ccc2c(c1)C(=O)c1ccc(C3=NCCN3)cc1S2(=O)=O	Reversible [8]: 40%; inhibition at 0.1 µM [10]: 0%
300			O=C1c2ccccc2S(=O)(=O)c2cc(C3=NCCN3)ccc21	inhibition at 0.3 µM [11]: 3%; Ki [13]: 80 nM; Reversible [14]: 100%
	-6	-5	O=C1c2ccccc2S(=O)(=O)c2c1cccc2C1=NCCN1	

Continued, compound first:

Structure (SMILES)	IC50 [1] [nM]	inhibition at 1 µM [2] [%]	inhibition at 1 µM [4] [%]	also measured
NCCNc1ccc2c(c1)C(=O)c1ccc(C3=NCCN3)cc1S2(=O)=O	300	11		Reversible [3]: 20%
CC(=O)N1CCN=C1c1ccc2c(c1)S(=O)(=O)c1ccc(F)cc1C2=O				Inhibition [5]: 4%; Inhibition [6]: -11%
CCCOc1ccc2sc3cc(-c4nnc(C)o4)ccc3c(=O)c2c1	60			IC50 [7]: 1000 nM; Reversible [8]: 10%
CCn1nnc(-c2ccc3c(c2)S(=O)(=O)c2ccccc2C3=O)n1		45	36	
c1cc2c3c([nH]c2cc1C1=NCCN1)CCCC3		9	20	
O=c1c2ccc(-c3nnn(CCO)n3)cc2oc2ccc(OCCO)cc12				Inhibition [5]: 29%; Inhibition [6]: 18%
Cn1nnnc1-c1ccc2c(c1)S(=O)(=O)c1ccccc1C2=O				inhibition at 0.1 µM [9]: 53%; inhibition at 0.1 µM [10]: 1%
CC(C)c1ccc2sc3cc(-c4nn[nH]n4)ccc3c(=O)c2c1		5	24	
Cn1nnc(-c2ccc3c(=O)c4cc(OCCO)ccc4oc3c2)n1			64	Inhibition [6]: 21%
CN1CCN=C1c1ccc2c(c1)S(=O)(=O)c1ccccc1C2=O		18	27	Inhibition ([2]; 1 µM): 11%
COc1ccc2c(c1)C(=O)c1ccc(-c3nnn(C)n3)cc1S2(=O)=O	2			IC50 [7]: 60 nM; Reversible [8]: 29%
O=S1(=O)c2ccccc2-c2cc(-c3nn[nH]n3)ccc21		0	9	
CCOc1ccc2oc3cc(-c4nnn(CC)n4)ccc3c(=O)c2c1				Inhibition [5]: 6%; Inhibition [6]: 32%
CC1CN=C(c2ccc3c(c2)S(=O)(=O)c2ccccc2C3=O)N1 (stereo not given)				inhibition at 10 µM [12]: 49%; inhibition at 10 µM [15]: 36%
O=C1c2cc(N3CCOCC3)ccc2S(=O)(=O)c2cc(C3=NCCN3)ccc21	10	4		
COc1ccc2c(c1)C(=O)c1ccc(-c3nnc(C)o3)cc1S2(=O)=O	1			IC50 [7]: 100 nM; Reversible [8]: 14%
O=C1c2cc(C3=NCCN3)ccc2S(=O)(=O)c2cc(C3=NCCN3)ccc21		3	46	
Cn1nnc(-c2ccc3c(c2)S(=O)(=O)c2ccccc2C3=O)n1	10	10		Reversible [8]: 100%
CCCOc1ccc2c(c1)C(=O)c1ccc(C3=NCCN3C(C)=O)cc1S2(=O)=O				inhibition at 0.1 µM [9]: 16%; inhibition at 0.1 µM [10]: 20%
COc1nnc(-c2ccc3c(c2)S(=O)(=O)c2ccccc2C3=O)o1	80	14		
CCN(C)c1ccc2c(c1)C(=O)c1ccc(C3=NCCN3)cc1S2(=O)=O	40			IC50 [16]: Not Active; Reversible [3]: 20%
c1ccc(Cn2c3ccccc3c3cc(C4=NCCN4)ccc32)cc1				inhibition at 10 µM [12]: 61%; inhibition at 10 µM [15]: 20%
CCn1nnc(-c2ccc3c(=O)c4cc(O)ccc4oc3c2)n1	2000			IC50 [7]: 100 nM
Cc1nc(-c2ccc3c(c2)S(=O)(=O)c2ccccc2O3)no1		17	98	
CC(C)c1ccc2c(c1)C(=O)c1ccc(-c3nnn(C)n3)cc1S2(=O)=O	5			Reversible [8]: 0%; inhibition at 0.1 µM [10]: -30%
CCc1nnc(-c2ccc3c(c2)S(=O)(=O)c2ccccc2C3=O)o1	500	23		
O=C1c2ccccc2S(=O)(=O)c2cc(-c3nn[nH]n3)ccc21 [DOXANTRAZOLE]				inhibition at 10 µM [12]: 1%; inhibition at 10 µM [15]: 9%
